These results are taken from PubChem BioAssay AID588776 (Johns Hopkins Ion Channel Center, 2011).

For the test, the target named is Potassium channel subfamily K member 3 (Rattus norvegicus) (UniProt O54912). Kind of test: KCNK3 channel inhibition in expressing cells, SAR follow-up, selectivity assay for KCNK9 inhibitor project, cell-based, FluxOR thallium flux, CRC set 1 (AID 588776). Conditions: FluxOR thallium flux fluorescence; for flux ratio, lower = inhibition: at 30 µM (top of the series). The essentials: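 Material: Tetracycline-induced KCNK3-expressing CHO cells | Schedule: 90 min dye load, 20 min compound, room temperature | Measured by: Kinetic fluorescence of FluxOR thallium-sensitive dye after stimulus addition | Measure: Baseline-normalized fluorescence change, IC50 and Hill fit | Repeats: Duplicate or more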

Each structure is given as a SMILES string. Activity calls are given as the source filed them.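 Rule for the calls: active = peak inhibition of the KCNK3 potassium channel above 30% at some tested dose, plus a fitted dose response curve; inactive = no inhibition at any dose, or no curve could be fitted.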

Sequence of Potassium channel subfamily K member 3 (Rattus norvegicus) (O54912 whole entry, looked up): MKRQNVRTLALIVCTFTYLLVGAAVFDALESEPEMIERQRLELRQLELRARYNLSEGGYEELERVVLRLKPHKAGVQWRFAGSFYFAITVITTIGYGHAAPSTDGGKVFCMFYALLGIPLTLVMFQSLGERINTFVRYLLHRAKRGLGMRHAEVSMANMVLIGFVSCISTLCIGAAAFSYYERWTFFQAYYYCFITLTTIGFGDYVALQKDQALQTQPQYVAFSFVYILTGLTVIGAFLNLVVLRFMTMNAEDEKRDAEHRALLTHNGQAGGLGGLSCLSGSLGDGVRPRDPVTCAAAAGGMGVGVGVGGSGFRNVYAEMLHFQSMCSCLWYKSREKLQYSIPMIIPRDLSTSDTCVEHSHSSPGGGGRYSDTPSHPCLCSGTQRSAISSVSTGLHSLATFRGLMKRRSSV

What is called IC50 is the midpoint of a concentration-inhibition curve. Regarding `CC(C1CC2CCC1C2)n1c(SCC(=O)c2ccccc2)nnc1-c1ccco1` (stereo not drawn), the IC50 was 1.22 µM.

As to `CC(C1CC2CCC1C2)n1c(-c2ccncc2)n[nH]c1=S` (stereo not drawn), the “flux ratio, lower = inhibition” value was “inactive”.

Take `CC(CCC1CCCC1)n1c(-c2ccco2)n[nH]c1=S` (stereo not drawn): the IC50 was 2.36 µM.

In the case of `CC(CC1CC2CCC1C2)n1c(-c2ccco2)n[nH]c1=S` (stereo not drawn), the IC50 is 15.8 µM.

As to `CC(C1C2CCC1CC2)n1c(-c2ccco2)n[nH]c1=S` (stereo not drawn), the “flux ratio, lower = inhibition” value is “inactive”.

`C[C@@H](C1CCCCC1)n1c(-c2ccco2)n[nH]c1=S`: the concentration for half-maximal inhibition (IC50) is greater than 30 µM.

Consider `CC(C1CC2CCC1C2)n1c(SCC(=O)c2ccc3c(c2)OCO3)nnc1-c1ccco1` (stereo not drawn), for which the IC50 was 4.87 µM.

For the molecule `CC(C1CC2CCC1C2)n1c(-c2ccc(N(C)C)cc2)n[nH]c1=S` (stereo not drawn), the “flux ratio, lower = inhibition” value was “inactive”.

For the molecule `CC(C1CC2CCC1C2)n1c(-c2cccc(N(C)C)c2)n[nH]c1=S` (stereo not drawn), the “flux ratio, lower = inhibition” value was “inactive”.

On to `COc1ccc(CCSc2nnc(-c3ccco3)n2C(C)C2CC3CCC2C3)cc1OC` (stereo not drawn), for which the half-inhibitory concentration (IC50) is 15.5 µM.

In the case of `CC(C1CC2CCC1C2)n1c(SCC(=O)c2ccc(Cl)c(Cl)c2)nnc1-c1ccco1` (stereo not drawn), the concentration for half-maximal inhibition (IC50) is 7.94 µM.

Consider `COc1cccc(C(=O)CSc2nnc(-c3ccco3)n2C(C)C2CC3CCC2C3)c1` (stereo not drawn), for which the IC50 is 14.7 µM.

On to `C[C@H](C1CCCCC1)n1c(-c2ccco2)n[nH]c1=S`, for which the “flux ratio, lower = inhibition” value was “inactive”.
